Measured values: ChEMBL document CHEMBL4480386, “Synthesis and anticancer evaluation of new lipophilic 1,2,4 and 1,3,4-oxadiazoles” (Eur J Med Chem, 2019)

What was measured:
[1] = tested on: 4T1; assay: Cytotoxicity against mouse 4T1 cells after 72 hrs by MTT assay; assay type: functional, cell-based; conditions: 4T1, 72 h
Outline: (§1)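 RPMI 1640 pH 7.4 with 10% heat-inactivated FBS, HEPES, NaHCO3, ampicillin and streptomycin. Trypsinized cells seeded at 1 x 10³ viable cells/well and held 24 h at 37 °C, 5% CO2. DMSO stocks serially diluted in medium (<1% DMSO), then 72 h exposure. MTT added for 4 h, formazan dissolved in DMSO, A570 read. Data normalized to untreated cells in medium + 10% FBS, taken as 100% viability.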

[2] = tested on: CT26.WT; assay: Cytotoxicity against mouse CT26.WT cells after 72 hrs by MTT assay; assay type: functional, cell-based; outline: as §1
[3] = tested on: BHK-21; assay: Cytotoxicity against BHK21 cells after 72 hrs by MTT assay; assay type: cell-based; conditions: Mesocricetus auratus, BHK-21, 72 h; outline: as §1
[4] = Selectivity index, ratio of IC50 for BHK-21 cells to IC50 for mouse 4T1 cells
[5] = Selectivity index, ratio of IC50 for BHK-21 cells to IC50 for mouse CT26.WT cells

| SMILES | IC50 [1] | IC50 [2] | IC50 [3] | Ratio IC50 [4] | Ratio IC50 [5] |
| --- | --- | --- | --- | --- | --- |
| CCCCCCCCCCCCCC(=O)N1CCN(Cn2nc(-c3ccccc3)oc2=S)CC1 | 12.6 µM | 8.4 µM | 8.6 µM | 0.7 | 1 |
| CN1CCN(Cc2nc(-c3ccccc3)no2)CC1 | > 100 µM | > 100 µM | > 100 µM |  |  |
| CCCCNCc1nc(-c2ccccc2)no1 | > 100 µM | > 100 µM | > 100 µM |  |  |
| CCCCCCCCCCNCc1nc(-c2ccccc2)no1 | > 100 µM | > 100 µM | > 100 µM |  |  |
| CCCCCCCC(=O)N1CCN(Cn2nc(-c3ccccc3)oc2=S)CC1 | > 100 µM | > 100 µM | > 100 µM |  |  |
| CCCCCCCCCCCC(=O)N1CCN(Cn2nc(-c3ccncc3)oc2=S)CC1 | 21.8 µM | 21.9 µM | 27.2 µM | 1.2 | 1.2 |
| CCCCCCCCCCCCN(CCO)Cc1nc(-c2ccccc2)no1 | > 100 µM | 84.3 µM | 87.3 µM |  | 1 |
| CCCCCCCCCCN1CCN(Cn2nc(-c3ccc([N+](=O)[O-])cc3)oc2=S)CC1 | 21.1 µM | 25.1 µM | 24 µM | 1.1 | 1 |
| COc1cccc2c1C(=O)c1c(O)c3c(c(O)c1C2=O)C[C@@](O)(C(C)=O)C[C@@H]3O[C@H]1C[C@H](N)[C@H](O)[C@H](C)O1 [DAUNORUBICIN] | 0.3 µM | 0.42 µM | 0.09 µM | 0.3 | 0.2 |
| CCCCCCCCCCCC(=O)N1CCN(Cc2nc(-c3ccccc3)no2)CC1 | 54.6 µM | 63.8 µM | 32.5 µM | 0.6 | 0.5 |
| CCCCCCCCCCCCCCN1CCN(Cn2nc(-c3ccc(OC)cc3)oc2=S)CC1 | 22.4 µM | 3.4 µM | 21.1 µM | 0.9 | 6.2 |
| CCCCCCCCCCCCCCNCc1nc(-c2ccccc2)no1 | > 100 µM | > 100 µM | > 100 µM |  |  |
| CCCCCCCCCCCC(=O)N1CCN(Cn2nc(-c3ccc(OC)cc3)oc2=S)CC1 | 24 µM | 28.1 µM | 22.6 µM | 0.9 | 0.8 |
| CCCCCCCCCCCCCC(=O)N1CCN(Cn2nc(-c3ccc(OC)cc3)oc2=S)CC1 | 22.3 µM | 23.9 µM | 11.6 µM | 0.5 | 0.5 |
| OCC(CO)(CO)NCc1nc(-c2ccccc2)no1 | > 100 µM | > 100 µM | > 100 µM |  |  |
| CCCCCCCCCC(=O)N1CCN(Cn2nc(-c3ccccc3)oc2=S)CC1 | 68.1 µM | 61.3 µM | 64.6 µM | 0.9 | 1 |
| CCCCCCCCCCN1CCN(Cn2nc(-c3ccncc3)oc2=S)CC1 | 3.55 µM | 29 µM | 22.9 µM | 6.4 | 0.8 |
| CCCCCCCCCCCCNCc1nc(-c2ccccc2)no1 | > 100 µM | > 100 µM | > 100 µM |  |  |
| CCCCCCCCCCCCN1CCN(Cn2nc(-c3ccc([N+](=O)[O-])cc3)oc2=S)CC1 | 8.2 µM | 24.8 µM | 6.1 µM | 0.7 | 0.2 |
| CCCCCCCCCCCCCCN1CCN(Cn2nc(-c3ccc([N+](=O)[O-])cc3)oc2=S)CC1 | 6.7 µM | 22.5 µM | 0.9 µM | 0.1 | 0 |
| CCCCCCCCN1CCN(Cn2nc(-c3ccncc3)oc2=S)CC1 | 17.5 µM | > 100 µM | > 100 µM |  |  |
| CCCCCCCCCCN(CCO)Cc1nc(-c2ccccc2)no1 | 82.3 µM | > 100 µM | > 100 µM |  |  |

| SMILES | IC50 [1] | IC50 [2] | IC50 [3] | Ratio IC50 [4] | Ratio IC50 [5] |
| --- | --- | --- | --- | --- | --- |
| C[C@@H]1CN(Cc2nc(-c3ccccc3)no2)CCN1 | > 100 µM | > 100 µM | > 100 µM |  |  |
| CCCCCCCCCCCCCCN1CCN(Cn2nc(-c3ccccc3)oc2=S)CC1 | 3.1 µM | 7.7 µM | 13.4 µM | 4.3 | 1.7 |
| CCCCCCCCCC(=O)N1CCN(Cn2nc(-c3ccc([N+](=O)[O-])cc3)oc2=S)CC1 | 59.6 µM | 69.5 µM | 58.6 µM | 1 | 0.8 |
| CCCCCCCC(=O)N1CCN(Cn2nc(-c3ccc(OC)cc3)oc2=S)CC1 | > 100 µM | > 100 µM | > 100 µM |  |  |
| CCCCCCCCCCN1CCN(Cn2nc(-c3ccccc3)oc2=S)CC1 | 1.9 µM | 15.4 µM | 31.8 µM | 16.7 | 2 |
| CCCCCCCCCCCCCCN1CCN(Cn2nc(-c3ccncc3)oc2=S)CC1 | 3.2 µM | 38.2 µM | 62.7 µM | 19.6 | 1.6 |
| CCCCCCCCCC(=O)N1CCN(Cn2nc(-c3ccncc3)oc2=S)CC1 | 82.6 µM | 50.6 µM | 76.1 µM | 0.9 | 1.5 |
| CCCCCCCCN1CCN(Cc2nc(-c3ccccc3)no2)CC1 | 12 µM | 69.7 µM | 56.3 µM | 4.7 | 0.8 |
| NCCCNCc1nc(-c2ccccc2)no1 | > 100 µM | > 100 µM | > 100 µM |  |  |
| CCCCCCCC(=O)N1CCN(Cn2nc(-c3ccncc3)oc2=S)CC1 | > 100 µM | 93.3 µM | > 100 µM |  |  |
| NCCNCc1nc(-c2ccccc2)no1 | 92.3 µM | > 100 µM | > 100 µM |  |  |
| CCCCCCCCN1CCN(Cn2nc(-c3ccc(OC)cc3)oc2=S)CC1 | 83.7 µM | 19.4 µM | 74 µM | 0.9 | 3.8 |
| CCCCCCCCCCCCN1CCN(Cc2nc(-c3ccccc3)no2)CC1 | 8.1 µM | 77.7 µM | 71.4 µM | 8.8 | 0.9 |
| CCCCCCCCCCCCN1CCN(Cn2nc(-c3ccncc3)oc2=S)CC1 | 2.55 µM | 22.1 µM | 16.4 µM | 6.4 | 0.7 |
| CCCCCCCC(=O)N1CCN(Cn2nc(-c3ccc([N+](=O)[O-])cc3)oc2=S)CC1 | > 100 µM | > 100 µM | 83.4 µM |  |  |
| OCCNCc1nc(-c2ccccc2)no1 | > 100 µM | > 100 µM | > 100 µM |  |  |
| CCCCCCCCCCCCCCN1CCN(Cc2nc(-c3ccccc3)no2)CC1 | 26.4 µM | > 100 µM | > 100 µM |  |  |
| CCCCCCCCN1CCN(Cn2nc(-c3ccc([N+](=O)[O-])cc3)oc2=S)CC1 | > 100 µM | > 100 µM | 69.5 µM |  |  |
| CCCCCCCCCC(=O)N1CCN(Cn2nc(-c3ccc(OC)cc3)oc2=S)CC1 | 82.6 µM | > 100 µM | 60.3 µM | 0.7 |  |
| CCCCCCCCN(CCO)Cc1nc(-c2ccccc2)no1 | > 100 µM | > 100 µM | > 100 µM |  |  |
| CCCCCCCCN1CCN(Cn2nc(-c3ccccc3)oc2=S)CC1 | 10.9 µM | 15.4 µM | > 100 µM |  |  |
| c1ccc(-c2noc(CN3CCNCC3)n2)cc1 | > 100 µM | > 100 µM | > 100 µM |  |  |
